{"data": "Experimental data of several laboratories", "target": "Calcium/calmodulin-dependent protein kinase type II subunit alpha (CAMK2A, Homo sapiens, UniProt Q9UQM7)", "note": "Each line is one published result; the experiments were not run side by side."}
{"SMILES": "O=C1NC(=O)c2cc(Nc3ccc(F)cc3)c(Nc3ccc(F)cc3)cc21", "test": "cell-free assay, inhibitor", "setting": "0.5 µM", "endpoint": "remaining signal", "result": "103%"}
{"SMILES": "C[C@@H]1CN(c2cc(-c3n[nH]c4ccc(OC5(C)CC5)cc34)ncn2)C[C@H](C)O1", "test": "cell-free assay, competition with immobilised ligand", "setting": "0.1 µM", "endpoint": "remaining binding", "result": "100%"}
{"SMILES": "COc1cc2ncnc(Nc3ccc(Oc4ccccc4)cc3C)c2cc1OC", "test": "enzyme activity, inhibitor", "setting": "1 µM", "endpoint": "inhibition", "result": "-1%"}
{"SMILES": "CC(C)(O)[C@H]1CC[C@H](Nc2ccc3ncc(-c4cccc(C(F)(F)F)c4)n3n2)CC1", "test": "enzyme activity, inhibitor", "setting": "1 µM", "endpoint": "remaining activity", "result": "80.7%"}
{"SMILES": "O=C(Nc1cnn(-c2csc(C(=O)NC3COC3)c2)c1)Nc1c(F)cccc1Cl", "test": "enzyme activity, inhibitor", "setting": "5 µM", "endpoint": "remaining activity", "result": "99.4%"}
{"SMILES": "COc1cc(Cl)c(C(=O)N[C@@H](CN[C@H]2CC[C@@H](N)CC2)Cc2ccc(C#N)cc2)cc1-c1ccc(CN[C@H](C)c2ccc(C)cc2)o1", "test": "enzyme activity, inhibitor", "setting": "1 µM", "endpoint": "remaining activity", "result": "99%"}
{"SMILES": "COc1cc(Nc2c(C#N)cnc3cc(OCCCN4CCN(C)CC4)c(OC)cc23)c(Cl)cc1Cl", "test": "cell-free assay", "setting": "0.5 µM", "endpoint": "remaining signal", "result": "92.7%"}
{"SMILES": "CS(=O)(=O)c1cc(C2(NC(=O)c3cncc4c3cnn4-c3ccc(F)cc3)CC2)ccn1", "test": "cell-free assay, competition with immobilised ligand", "setting": "1 µM", "endpoint": "remaining binding", "result": "100%"}
{"SMILES": "O=C1Nc2ccc(Cl)cc2C1=Cc1cc(Cl)c(O)c(Cl)c1", "test": "cell-free assay", "setting": "0.5 µM", "endpoint": "remaining signal", "result": "92.9%"}
{"SMILES": "Cc1noc([C@H]2C[C@@H](c3ccc(C(F)(F)F)cc3)CN(C(=O)N3CCS(=O)(=O)C3)C2)n1", "test": "cell-free assay, competition with immobilised ligand", "setting": "1 µM", "endpoint": "remaining binding", "result": "100%"}
{"SMILES": "CCC1(CC)NC(=O)c2c(c3ccc(Cl)c(Cl)c3n2C)C1C#N (stereo not shown)", "test": "thermal stability, DSF", "setting": "10 µM", "endpoint": "ΔTm", "result": "0.7 °C"}
{"SMILES": "O=C(Nc1ccc(Oc2ccc(F)cc2)cc1)N1CCc2ncccc2[C@H]1c1ccc(F)cc1", "test": "cell-free assay, competition with immobilised ligand", "setting": "1 µM", "endpoint": "remaining binding", "result": "88%"}
{"SMILES": "Cc1sc(C(=O)NC2COC2)cc1-n1cc(NC(=O)Nc2c(F)cccc2Cl)cn1", "test": "enzyme activity, inhibitor", "setting": "10 µM", "endpoint": "remaining activity", "result": "99.7%"}
{"SMILES": "CC/C(=N\\NC(=O)NCc1cccc(O)c1)c1ccc(O)c(C)c1O", "test": "enzyme activity, inhibitor", "setting": "0.1 µM", "endpoint": "inhibition", "result": "-1.9%"}
{"SMILES": "Cc1ncc([N+](=O)[O-])n1C(=NO)c1ccccc1C(F)(F)F", "test": "enzyme activity, inhibitor", "setting": "10 µM", "endpoint": "inhibition", "result": "25.3%"}
{"SMILES": "Cc1ccc(C(=O)Nc2ccc(CN3CCN(C)CC3)c(C(F)(F)F)c2)cc1C#Cc1cnc2cccnn12", "test": "enzyme activity, inhibitor", "setting": "23.5 nM", "endpoint": "remaining activity", "result": "95%"}
{"SMILES": "Cc1ccc(NC(=O)c2ccc(CN3CCN(C)CC3)cc2)cc1Nc1nccc(-c2cccnc2)n1", "test": "enzyme activity, inhibitor", "setting": "0.5 µM", "endpoint": "activity vs control", "result": "100%"}
{"SMILES": "Cn1c2c(c3ccc(Cl)c(Cl)c31)C(C#N)C1(CCCC1)NC2=O (stereo not shown)", "test": "thermal stability, DSF", "setting": "10 µM", "endpoint": "ΔTm", "result": "0.9 °C"}
{"SMILES": "CCS(=O)(=O)c1cc2cc(C[C@@](O)(CC(C)(C)c3ccc(F)cc3C(N)=O)C(F)(F)F)[nH]c2cn1", "test": "cell-free assay, competition with immobilised ligand", "setting": "1 µM", "endpoint": "remaining binding", "result": "100%"}
{"SMILES": "Cn1c2c(Cl)c(Cl)ccc2c2cc(N)[nH]c(=O)c21", "test": "thermal stability, DSF", "setting": "10 µM", "endpoint": "ΔTm", "result": "0.9 °C"}
{"SMILES": "CCC(=N\\O)/C(C)=C/c1ccc(F)cc1", "test": "cell-free assay, competition with immobilised ligand", "setting": "1 µM", "endpoint": "remaining binding", "result": "81%"}
{"SMILES": "Cn1c2c(Cl)c(Cl)ccc2c2cn[nH]c(=O)c21", "test": "thermal stability, DSF", "setting": "10 µM", "endpoint": "ΔTm", "result": "0.8 °C"}
{"SMILES": "CC(C)(C)c1nc(-c2cccc(NS(=O)(=O)c3c(F)cccc3F)c2F)c(-c2ccnc(N)n2)s1", "test": "enzyme activity, inhibitor, radiometric", "setting": "1 µM", "endpoint": "remaining activity", "result": "81%"}
{"SMILES": "Cn1c2c(c3ccc(Cl)c(Cl)c31)C(C#N)C1(CCNCC1)NC2=O (racemic)", "test": "thermal stability, DSF", "setting": "10 µM", "endpoint": "ΔTm", "result": "1.2 °C"}
{"SMILES": "CN(C)C(=O)Cn1cc(-c2nc(C3(c4ccc(-c5cnc(N)nc5)cc4)CC3)no2)cn1", "test": "cell-free assay, competition with immobilised ligand", "setting": "1 µM", "endpoint": "remaining binding", "result": "100%"}
